{"source": "paper PMC9386786", "about": "(Cell metabolism, 2022)", "molecules": {"B1": {"name": "GDF15 protein: Growth differentiation factor 15, circulating secretory protein (protein, UniProt Q99988 195-308, looked up)", "Growth/differentiation factor …": "ARARNGDHCPLGPGRCCRLHTVRASLEDLGWADWVLSPREVQVTMCIGACPSQFRAANMHAQIKTSLHRLKPDTVPAPCCVPASYNPMVLIQKTDTGVSLQTYDDLLAKDCHCI"}}, "key": {"CNOT6L": {"molecular_target": "CNOT6L (Homo sapiens, UniProt Q96LI5)", "sequence (Q96LI5 158-555)": "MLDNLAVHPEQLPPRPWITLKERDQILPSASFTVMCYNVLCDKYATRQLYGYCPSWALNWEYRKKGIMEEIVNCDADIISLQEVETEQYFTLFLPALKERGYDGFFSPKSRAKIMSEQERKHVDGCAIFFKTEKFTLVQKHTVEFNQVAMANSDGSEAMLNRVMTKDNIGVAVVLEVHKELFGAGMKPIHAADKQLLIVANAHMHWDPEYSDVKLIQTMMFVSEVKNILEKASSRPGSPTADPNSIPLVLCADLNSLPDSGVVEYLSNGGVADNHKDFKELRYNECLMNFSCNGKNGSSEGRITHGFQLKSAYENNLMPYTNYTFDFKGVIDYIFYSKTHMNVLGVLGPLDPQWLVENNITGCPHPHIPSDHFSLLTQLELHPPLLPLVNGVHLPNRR", "assay": "Gel-based deadenylase assay, CNOT6L", "format": "biochemical"}, "[1]": {"tested_on": "GDF15 and FGF21 mRNAs in Huh7 cells", "assay": "Hepatokine mRNA and protein levels in Huh7 cells", "format": "cell-based, human", "conditions": "for EC50: Homo sapiens"}, "[2]": {"tested_on": "C57BL/6J WT mice kept on a high-fat diet", "assay": "HFD-induced obese mouse model, treatment twice a week for 12 weeks", "format": "in vivo", "procedure,_shortened": "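From 8 weeks of age, male and female C57BL/6J mice were fed high-fat diet for 12 weeks and given test compound (2 mg/kg) or vehicle ip twice weekly. Measurements included: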"}, "[3]": {"tested_on": "3' UTRs of human GDF15 and FGF21 and mouse Gdf15 and Fgf21 mRNAs", "assay": "3' UTR luciferase assay in Huh7 cells", "format": "cell-based", "procedure,_shortened": "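Human GDF15/FGF21 3′UTRs (amplified from Huh7 cDNA) and mouse Gdf15/Fgf21 3′UTRs (from WT mouse liver cDNA) were cloned downstream of the firefly luciferase coding region. These plasmids (50–100 ng) were lipofected into Huh7 cells together with a Renilla luciferase (TK) control. Firefly and Renilla activities were measured by dual-luciferase assay, and firefly signal was normalized to Renilla to correct for transfection efficiency.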"}, "[4]": {"tested_on": "hepatic Gdf15 and Fgf21 mRNAs, serum GDF15 and FGF21", "assay": "Hepatokine levels after intraperitoneal administration in WT C57BL/6J mice", "format": "in vivo, mouse", "procedure,_shortened": "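WT mice received test compound ip at 2 mg/kg. For fasting/refeeding, mice were fed, fasted 24 h, or refed 2 h after a 24 h fast, and were injected 3 h before dissection. For exercise, mice ran to exhaustion on a 10°-sloped shock treadmill and were sampled before, immediately after, or 3 h after running, with food and water available. Poly(I:C) was given ip at 10 mg/kg. Hepatic mRNA was measured by RT-qPCR (Hprt-normalized) and serum GDF15/FGF21 by ELISA.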"}, "[5]": {"tested_on": "neurons in NTS, AP and PVN", "assay": "c-Fos immunofluorescence in the brain", "format": "in vivo, mouse"}, "WT mice [6]": {"tested_on": "WT mice", "assay": "Food intake and body weight after a single administration in mice", "format": "in vivo, mouse", "conditions": "for ED50: Mus musculus, ip"}, "[7]": {"tested_on": "GDF15 and FGF21 mRNAs in primary hepatocytes and Huh7 cells", "assay": "mRNA stability assay with actinomycin D", "format": "cell-based", "conditions": "with actinomycin D 5 μg/mL; iD1 5 μM", "procedure,_shortened": "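Mouse primary hepatocytes and Huh7 cells were treated with actinomycin D (5 μg/mL) plus DMSO vehicle or test compound (5 μM in hepatocytes) for a time course. Before actinomycin D, Huh7 cells were pretreated with Wy-14643 (200 μM, 6 h) to induce FGF21 mRNA. Transcripts were measured by RT-qPCR, normalized to Hprt or GAPDH, and expressed as percent of the initial level. Half-lives were fitted by first-order decay; n = 3.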"}, "[8]": {"tested_on": "Gdf15 and Fgf21 mRNAs in primary hepatocytes", "assay": "Hepatokine mRNA levels in mouse primary hepatocytes", "format": "cell-based", "conditions": "for EC50: Mus musculus, Hepatocyte", "procedure,_shortened": "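Hepatocytes were isolated from 8-week-old male mice by portal vein perfusion and collagenase digestion, Percoll-purified, plated on collagen I, and cultured in William's E medium. Huh7 cells were grown in DMEM with 10% FBS. Cells were exposed to test compound at graded concentrations and for various times. mRNAs were quantified by RT-qPCR, normalized to Hprt (mouse) or GAPDH (human); n = 3 per group. EC50 was derived from the concentration–response curves.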"}, "CNOT6": {"molecular_target": "CNOT6 (Homo sapiens, UniProt Q9ULM6)", "sequence (Q9ULM6 153-557)": "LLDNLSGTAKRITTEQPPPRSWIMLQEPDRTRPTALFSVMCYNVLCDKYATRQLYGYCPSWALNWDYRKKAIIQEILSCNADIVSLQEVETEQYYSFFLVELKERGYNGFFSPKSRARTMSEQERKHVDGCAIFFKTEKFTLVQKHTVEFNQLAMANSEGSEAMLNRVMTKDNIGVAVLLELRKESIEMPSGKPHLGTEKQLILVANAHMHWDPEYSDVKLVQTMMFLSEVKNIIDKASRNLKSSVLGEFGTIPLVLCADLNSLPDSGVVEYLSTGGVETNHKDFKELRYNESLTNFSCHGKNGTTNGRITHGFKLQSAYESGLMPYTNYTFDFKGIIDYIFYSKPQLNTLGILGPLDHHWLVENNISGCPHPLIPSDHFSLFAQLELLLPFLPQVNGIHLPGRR", "assay": "Gel-based deadenylase assay, CNOT6", "format": "biochemical", "conditions": "compared to CNOT6L", "procedure,_shortened": "(§1)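 Enzymes were expressed in and purified from E. coli BL21: the human CNOT6 catalytic domain (aa 153–557) and full-length human CNOT7 and CNOT8. Each enzyme (2.5 μM final) was preincubated with inhibitor at the indicated concentrations for 1 h at 37 °C. 5′-FITC-labelled poly(A)20 RNA (50 nM final) was then added for 1.5 h at 37 °C, and deadenylation was resolved on gel.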"}, "WT mice [9]": {"tested_on": "WT mice", "format": "in vivo, mouse", "conditions": "single administration"}, "CNOT8": {"molecular_target": "CNOT8 (Homo sapiens, UniProt Q9UFF9)", "sequence (Q9UFF9 whole entry)": "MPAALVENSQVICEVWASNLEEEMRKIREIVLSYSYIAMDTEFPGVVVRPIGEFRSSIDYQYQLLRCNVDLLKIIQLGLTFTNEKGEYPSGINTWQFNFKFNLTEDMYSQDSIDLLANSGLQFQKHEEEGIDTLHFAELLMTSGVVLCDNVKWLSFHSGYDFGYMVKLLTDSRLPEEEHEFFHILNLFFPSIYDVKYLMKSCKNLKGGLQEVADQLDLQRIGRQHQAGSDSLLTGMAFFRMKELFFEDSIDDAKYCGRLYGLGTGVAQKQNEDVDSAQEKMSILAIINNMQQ", "assay": "Gel-based deadenylase assay, CNOT8", "format": "biochemical", "procedure,_shortened": "as §1"}, "WT mice [10]": {"tested_on": "WT mice", "assay": "Oxygen consumption and RER", "format": "in vivo, mouse", "procedure,_shortened": "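WT mice received a single ip injection of vehicle or test compound (2 mg/kg). They were then housed singly on a 12 h light/dark cycle, either fed or food-deprived. VO2 and VCO2 were recorded at 25 °C by indirect calorimetry, and dark- and light-cycle averages were taken. VO2 was expressed per kg body weight per hour, and RER was calculated as VCO2/VO2.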"}, "[11]": {"tested_on": "promoter activity of GDF15 and FGF21 genes", "assay": "Promoter luciferase reporter assay in Huh7 cells", "format": "cell-based, human", "procedure,_shortened": "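Human GDF15 or FGF21 promoters were PCR-amplified from Huh7 genomic DNA and placed upstream of firefly luciferase; a promoter-less construct served as control. Constructs (50–100 ng) were lipofected into Huh7 cells with a Renilla luciferase (TK) control, and cells were treated with vehicle or test compound. Firefly activity was read by dual-luciferase assay and normalized to Renilla.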"}, "[12]": {"tested_on": "translation of Gdf15 and Fgf21 mRNAs in liver", "assay": "Polysome profiling of livers of treated mice", "format": "in vivo, mouse"}, "CNOT7": {"molecular_target": "CNOT7 (Homo sapiens, UniProt Q9UIV1)", "sequence (Q9UIV1 whole entry)": "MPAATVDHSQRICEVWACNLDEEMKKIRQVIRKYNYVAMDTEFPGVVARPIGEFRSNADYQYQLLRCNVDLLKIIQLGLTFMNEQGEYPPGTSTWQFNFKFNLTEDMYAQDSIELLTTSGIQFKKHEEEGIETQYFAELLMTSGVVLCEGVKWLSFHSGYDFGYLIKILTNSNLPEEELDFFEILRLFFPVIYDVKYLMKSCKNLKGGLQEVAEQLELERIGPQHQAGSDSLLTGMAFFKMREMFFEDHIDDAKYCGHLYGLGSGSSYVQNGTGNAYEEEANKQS", "assay": "Gel-based deadenylase assay, CNOT7", "format": "biochemical", "procedure,_shortened": "as §1"}, "[13]": {"conditions": "ref Xiong et al., 2017; cited from earlier work"}, "[14]": {"conditions": "male and female mice, IP twice a week"}}, "note": "Like-named read-outs stand apart in the source and are kept apart here."}
{"molecule": "Nc1ncnc2c1ncn2[C@@H]1O[C@H](COP(=O)(O)O)[C@@H](O)[C@H]1O", "note": "[AMP]", "values": [{"measurement": "IC50", "setting": "CNOT6L", "value": 76300, "unit": "nM"}]}
{"molecule": "Cc1cccc(Nc2cc(Cl)nc(SCC(=O)O)n2)c1C", "note": "[WY-14643, reference compound]", "values": [{"measurement": "FGF21 mRNA in Huh7 cells", "setting": "[1]; 200 μM, 6 h", "value": "increased"}]}
{"molecule": "CC(C)=CCC(O)C1=CC(=O)c2c(O)ccc(O)c2C1=O", "note": "(stereo not drawn) [iD1]", "values": [{"measurement": "obesity-induced hyperlipidemia, hyperglycemia, and hyperinsulinemia", "setting": "[2]; HFD", "value": "ameliorated"}, {"measurement": "hepatic steatosis and lipid accumulation in adipose tissues", "setting": "[2]; HFD obese mice", "value": "reversed"}, {"measurement": "insulin sensitivity and glucose tolerance", "setting": "[2]; HFD, long-term treatment, ITT and GTT", "value": "improved"}, {"measurement": "HFD-induced gain of body weight", "setting": "[2]; [14]", "value": "dramatically decreased"}, {"measurement": "food intake on HFD", "setting": "[2]; [14]", "value": "suppressed"}, {"measurement": "EC50", "setting": "[1]; Huh-7, read-out: EC50 for FGF21 mRNA", "value": 1610, "unit": "nM"}, {"measurement": "EC50", "setting": "[1]; Huh-7, read-out: EC50 for GDF15 mRNA", "value": 530, "unit": "nM"}, {"measurement": "GDF15 and FGF21 protein abundance", "setting": "[1]; Huh7 cells", "value": "increased"}, {"measurement": "effects of thapsigargin and WY-14643 on GDF15 and FGF21 mRNA levels", "setting": "[1]; combination, Huh7 cells, 6 h", "value": "potentiated"}, {"measurement": "decrease of luciferase activity by 3' UTRs of GDF15/FGF21 mRNAs", "setting": "[3]", "value": "reversed"}, {"measurement": "levels of hepatic Gdf15 and Fgf21 mRNAs and serum GDF15 and FGF21 proteins", "setting": "[4]; 3 h after one-time IP injection, 2 mg/kg", "value": "significantly increased"}, {"measurement": "degradation of Gdf15 and Fgf21 mRNAs post-exercise", "setting": "[4]; 3 h post-exercise recovery period, liver", "value": "attenuated degradation"}, {"measurement": "Fgf21 mRNA suppression induced by refeeding", "setting": "[4]; liver, refed after 24 h fasting", "value": "attenuated"}, {"measurement": "c-Fos staining within NTS and AP", "setting": "[5]; 3 h after administration", "value": "robust c-Fos staining"}, {"measurement": "c-Fos staining within PVN in the hypothalamus", "setting": "[5]; after administration", "value": "Robust c-Fos staining"}, {"measurement": "effects on food intake, body weight, serum triglycerides, ketone bodies, hepatic Gdf15 and Fgf21 mRNAs in Cnot6l−/− mice", "setting": "WT mice [6]; Cnot6l whole-body KO mice", "value": "did not induce significant effects"}, {"measurement": "ED50", "setting": "WT mice [6]; read-out: EC50 for body weight", "value": 1.23, "unit": "mg/kg"}, {"measurement": "ED50", "setting": "WT mice [6]; read-out: EC50 for food intake", "value": 1.43, "unit": "mg/kg"}, {"measurement": "body weight", "setting": "WT mice [6]; single administration", "value": "significantly reduced"}, {"measurement": "degradation of GDF15 and FGF21 mRNAs", "setting": "[7]", "value": "potently suppressed degradation"}, {"measurement": "EC50", "setting": "[8]; read-out: EC50 for Fgf21 mRNA", "value": 2080, "unit": "nM"}, {"measurement": "EC50", "setting": "[8]; read-out: EC50 for Gdf15 mRNA", "value": 1110, "unit": "nM"}, {"measurement": "levels of hepatokine mRNAs (GDF15, FGF21, INHBE, ADM, ADAMTS1, HBEGF)", "setting": "[8]; mouse primary hepatocytes and Huh7 cells, dose- and time-dependent", "value": "increased"}, {"measurement": "inhibition of CNOT6", "setting": "CNOT6", "value": "modestly inhibited"}, {"measurement": "serum insulin levels", "setting": "WT mice [9]", "value": "decrease"}, {"measurement": "serum ketone body levels", "setting": "WT mice [9]", "value": "increasing"}, {"measurement": "serum triglycerides", "setting": "WT mice [9]", "value": "reduced"}, {"measurement": "inhibition of CNOT8", "setting": "CNOT8", "value": "did not inhibit"}, {"measurement": "oxygen consumption", "setting": "WT mice [10]; fasted condition, relative to Veh", "value": "consumed more oxygen"}, {"measurement": "respiratory exchange rate (RER)", "setting": "WT mice [10]; fed condition", "value": "significantly reduced"}, {"measurement": "promoter activity of GDF15 and FGF21 genes", "setting": "[11]", "value": "did not alter"}, {"measurement": "global translation", "setting": "[12]", "value": "did not affect"}, {"measurement": "translational efficacy of Gdf15 and Fgf21 mRNAs", "setting": "[12]", "value": "not affected"}, {"measurement": "inhibition of CNOT7", "setting": "CNOT7", "value": "did not inhibit"}]}
{"molecule": "C/C=C(/C)C(=O)O[C@H]1C(C)=C2[C@H]([C@@H]1OC(=O)CCCCCCC)[C@@](C)(OC(C)=O)C[C@H](OC(=O)CCC)[C@@]1(O)[C@H]2OC(=O)[C@@]1(C)O", "note": "[thapsigargin, reference compound]", "values": [{"measurement": "GDF15 mRNA in Huh7 cells", "setting": "[1]; 1 μM, 6 h", "value": "increased"}]}
{"molecule": "poly(I:C) [reference compound]", "values": [{"measurement": "hepatic Gdf15 mRNA", "setting": "[4]; IP 10 mg/kg", "value": "increased"}]}
{"molecule": "B1", "values": [{"measurement": "half-life of circulating protein", "setting": "[13]", "value": 3, "unit": "h"}]}
